Data as given in ChEMBL document CHEMBL1135583, “Activity of bisphosphonates against Trypanosoma brucei rhodesiense” (J Med Chem, 2002).

How the values were obtained:
[1] = 50% lethal dose for inhibition of KB cells growth; format: cell-based; conditions: human, read-out: LD50 (the source's name)
In short: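 KB cell line growth measured over a dose-response series by the Alamar blue method. The LD50 is the concentration lethal to 50% of KB cells. The highest level tested was 300 μg/mL; ">" means no inhibition at that level.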

[2] = test system: Trypanosoma brucei rhodesiense; experiment: In vitro growth inhibition of bloodstream-form Trypanosoma brucei rhodesiense Trypomastigotes; format: functional, organism-based
In short: (§1)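 Bloodstream-form T. b. rhodesiense trypomastigotes, strain STIB 900, grown in vitro with the bisphosphonate. IC50 taken as the drug concentration that cuts parasite proliferation by 50%.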

[3] = Therapeutic index measured as the ratio of LD50 (KB cells) to IC50 (T.b. rhodesiense); format: cell-based; conditions: trypanosoma brucei rhodesiense, KB cells versus T. b. rhodesiense; read-out: TI
In short: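 KB cell growth inhibition measured by Alamar blue to give LD50, the dose lethal to 50% of cells; highest level tested 300 μg/mL. Index computed as LD50 (KB cells) / IC50 (T. b. rhodesiense).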

[4] = test system: Trypanosoma brucei rhodesiense; experiment: Predicted pIC50 against Trypomastigotes Brucei rhodesiense.; format: functional, organism-based
In short: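 QSAR prediction from a bisphosphonate training set. Structures geometry-optimized by steepest-descent, conjugate-gradient and Newton–Raphson minimization with no internal constraints. Each molecule aligned by rms fit of its P–C–P backbone to the lowest-energy conformer of the template. Models validated by leave-one-out cross-validation.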

[5] = test system: Trypanosoma brucei rhodesiense; experiment: In vitro rescue of growth inhibition of Trypanosoma brucei rhodesiense [risedronate + farnesol(12.5 ug/mL)]; format: functional, organism-based
[6] = test system: Trypanosoma brucei rhodesiense; experiment: In vitro rescue of growth inhibition of Trypanosoma uM of risedronate along with farnesol (12.5 ug/mL); format: functional
[7] = test system: Trypanosoma brucei rhodesiense; experiment: Log IC50 brucei Trypomastigotes; format: functional, organism-based; in short: as §1
[8] = test system: Trypanosoma brucei rhodesiense; experiment: Percent inhibition of Trypanosoma brucei rhodesiense at 9.27 uM of risedronate along with GPP; format: functional
[9] = test system: Trypanosoma brucei rhodesiense; experiment: Percent inhibition of Trypanosoma brucei rhodesiense at 1.03 uM of risedronate along with GPP; format: functional
[10] = test system: Trypanosoma brucei rhodesiense; experiment: Percent inhibition of Trypanosoma brucei rhodesiense at 27.85 uM of risedronate along with GPP; format: functional
[11] = test system: Trypanosoma brucei rhodesiense; experiment: Percent inhibition of Trypanosoma brucei rhodesiense at 3.09 uM of risedronate along with GPP; format: functional
In short: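 Rescue assay with bloodstream-form trypomastigotes (strain STIB900) seeded at 1 × 10^5/mL in HMI-18 medium with 20% HIFCS. Bisphosphonate was given as three-fold serial dilutions from 83.5 μM, in triplicate. Geranyl pyrophosphate was added at a final 12.5 μg/mL. Plates were incubated for 72 h at 37 °C in 5% CO2-air, then Alamar Blue was added for 4 h and fluorescence read at 530/585 nm.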

[12] = test system: Trypanosoma brucei rhodesiense; experiment: Percent inhibition of Trypanosoma brucei rhodesiense at 83.54 uM of risedronate along with GPP; format: functional
[13] = test system: Trypanosoma brucei rhodesiense; experiment: In vitro growth inhibition of Trypanosoma brucei rhodesiense (risedronate + GPP); format: functional, organism-based
[14] = test system: Trypanosoma brucei rhodesiense; experiment: (§2) In vitro rescue of growth inhibition of Trypanosoma uM of compound; format: functional
[15] = test system: Trypanosoma brucei rhodesiense; experiment: as §2; format: functional; remark: listed apart in the source
[16] = test system: Trypanosoma brucei rhodesiense; experiment: as §2; format: functional; remark: listed apart in the source
[17] = test system: Trypanosoma brucei rhodesiense; experiment: as §2; format: functional; remark: listed apart in the source
[18] = test system: Trypanosoma brucei rhodesiense; experiment: as §2; format: functional; remark: listed apart in the source
[19] = test system: Trypanosoma brucei rhodesiense; experiment: 50% inhibitory concentration against Trypanosoma brucei rhodesiense; format: functional, organism-based; in short: as §1
[20] = test system: Trypanosoma brucei rhodesiense; experiment: as §2; format: functional; remark: listed apart in the source
[21] = test system: Trypanosoma brucei rhodesiense; experiment: Percent inhibition of Trypanosoma brucei rhodesiense at 27.85 uM of risedronate along with FPP; format: functional
[22] = test system: Trypanosoma brucei rhodesiense; experiment: Percent inhibition of Trypanosoma brucei rhodesiense at 83.54 uM of risedronate along with FPP; format: functional
[23] = test system: Trypanosoma brucei rhodesiense; experiment: Percent inhibition of Trypanosoma brucei rhodesiense at 9.27 uM of risedronate along with FPP; format: functional
[24] = test system: Trypanosoma brucei rhodesiense; experiment: In vitro growth inhibition of Trypanosoma brucei rhodesiense (risedronate + FPP); format: functional, organism-based

For CCCCCNC(P(=O)(O)O)P(=O)(O)O [(PENTYLAMINO)METHYLENEDIPHOSPHONIC ACID], the CC50 [1] was greater than 1150 µM, the IC50 [2] was 50.6 µM and the selectivity ratio [3] was greater than 23. For the same compound, the IC50 [4] was 50.1 µM.

For O=P(O)(O)C(Nc1ccc(Br)cn1)P(=O)(O)O, the CC50 [1] was 87 µM, the IC50 [2] was 39.5 µM and the selectivity ratio [3] was 2. For the same compound, the IC50 [4] was 39.8 µM.

Compound O=P(O)(O)C(O)(Cc1ccccn1)P(=O)(O)O has a CC50 [1] of 13.9 µM, a selectivity ratio [3] of 63 and an IC50 [4] of 0.219 µM.

Cc1ccnc(NC(P(=O)(O)O)P(=O)(O)O)c1 gave a CC50 [1] of 127 µM, an IC50 [2] of 0.61 µM and a selectivity ratio [3] of 208. It also gave an IC50 [4] of 0.617 µM.

With Nc1ccc(CC(O)(P(=O)(O)O)P(=O)(O)O)cc1 the CC50 [1] was 218 µM, the selectivity ratio [3] was 5 and the IC50 [4] was 39.8 µM.

In the case of O=P(O)(O)C(Nc1ccc(Cl)cn1)P(=O)(O)O, the CC50 [1] is reported as greater than 992 µM, the IC50 [2] is reported as 53.3 µM and the selectivity ratio [3] is reported as greater than 19. For the same compound, the IC50 [4] was 53.7 µM.

Work on CCCCCN(C)CCC(O)(P(=O)(O)O)P(=O)(O)O [IBANDRONIC ACID] yielded a CC50 [1] of 10.1 µM, an IC50 [2] of 0.96 µM and a selectivity ratio [3] of 10. For the same compound, the IC50 [4] was 0.955 µM.

Compound O=P(O)(O)C(O)(Cc1c[nH]cn1)P(=O)(O)O has a CC50 [1] of 41 µM, a selectivity ratio [3] of 5 and an IC50 [4] of 8.51 µM.

CC(C)=CCC/C(C)=C/CC/C(C)=C/CO.O=P(O)(O)C(O)(Cc1cccnc1)P(=O)(O)O showed an IC50 [5] greater than 83.5 µM and an Inhibition [6] of 0%.

In the case of O=P(O)(O)C(NC1CCCCC1)P(=O)(O)O [(CYCLOHEXYLAMINO)METHYLENEDIPHOSPHONIC ACID], the CC50 [1] is reported as 271 µM, the IC50 [2] is reported as 20.9 µM and the selectivity ratio [3] is reported as 13. The IC50 [4] was 20.9 µM.

Compound CCCCCC(O)(P(=O)(O)O)P(=O)(O)O has a CC50 [1] greater than 993 µM, a selectivity ratio [3] greater than 16 and an IC50 [4] of 63.1 µM.

Work on CCCCCCCCCCC(O)(P(=O)(O)O)P(=O)(O)O yielded a CC50 [1] greater than 806 µM, an IC50 [7] of 7.94 µM and an IC50 [2] of 8 µM. For the same compound, the selectivity ratio [3] was greater than 101.

Compound O=P(O)(O)C(O)(CCc1cccnc1)P(=O)(O)O has a CC50 [1] greater than 804 µM, an IC50 [2] of 1.7 µM and a selectivity ratio [3] greater than 473. For the same compound, the IC50 [4] was 1.7 µM.

For CC(C)=CCC/C(C)=C/COP(=O)(O)OP(=O)(O)O.O=P(O)(O)C(O)(Cc1cccnc1)P(=O)(O)O, the Inhibition [8] was 83.7%, the Inhibition [9] was 0% and the Inhibition [10] was 100%. The Inhibition [11] was 44.59%, the Inhibition [12] was 100% and the IC50 [13] was 3.71 µM.

CCCC(O)(P(=O)(O)O)P(=O)(O)O gave a CC50 [1] greater than 967 µM, a selectivity ratio [3] greater than 11 and an IC50 [4] of 91.2 µM.

Work on CC(C)CCNC(P(=O)(O)O)P(=O)(O)O [(ISOPENTYLAMINO)METHYLENEDIPHOSPHONIC ACID] yielded a CC50 [1] greater than 1150 µM, an IC50 [2] of 102 µM and a selectivity ratio [3] greater than 11. It also gave an IC50 [4] of 102 µM.

Work on O=P(O)(O)C(O)(CSc1ccncc1)P(=O)(O)O yielded a CC50 [1] greater than 746 µM, a selectivity ratio [3] greater than 38 and an IC50 [4] of 20 µM.

NCCC(O)(P(=O)(O)O)P(=O)(O)O [PAMIDRONIC ACID] showed a CC50 [1] of 156 µM, an IC50 [7] greater than 100 µM and an IC50 [2] greater than 100 µM. The selectivity ratio [3] was less than 2.

In the case of CCCCCCCCCCCC(O)(P(=O)(O)O)P(=O)(O)O, the CC50 [1] is reported as 492 µM, the IC50 [7] is reported as 2 µM and the IC50 [2] is reported as 2 µM. It also gave a selectivity ratio [3] of 246.

For CN(C)CCC(O)(P(=O)(O)O)P(=O)(O)O [OLPADRONIC ACID], the CC50 [1] was greater than 1050 µM, the selectivity ratio [3] was greater than 195 and the IC50 [4] was 5.37 µM.

With CC(N)CC(O)(P(=O)(O)O)P(=O)(O)O (stereo unspecified) the CC50 [1] was 977 µM, the IC50 [2] was 7.8 µM and the selectivity ratio [3] was 125. For the same compound, the IC50 [4] was 7.76 µM.

For NCCCCCC(O)(P(=O)(O)O)P(=O)(O)O [NERIDRONIC ACID], the CC50 [1] was 680 µM, the IC50 [7] was 31.6 µM and the selectivity ratio [3] was 21.

CCCCC(O)(P(=O)(O)O)P(=O)(O)O showed a CC50 [1] greater than 1040 µM, a selectivity ratio [3] greater than 10 and an IC50 [4] of 100 µM.

Compound CCCCCCCCNC(P(=O)(O)O)P(=O)(O)O [(OCTYLAMINO)METHYLENEDIPHOSPHONIC ACID] has a CC50 [1] of 66.8 µM, an IC50 [7] of 1.7 µM and an IC50 [2] of 1.7 µM. It also gave a selectivity ratio [3] of 39.

Work on O=P(O)(O)C(O)(Cc1cccnc1)P(=O)(O)O [RISEDRONIC ACID] yielded a CC50 [1] of 249 µM, an Inhibition [14] of 0% and an Inhibition [15] of 19.3%. For the same compound, the Inhibition [16] was 100%, the Inhibition [17] was 23.49% and the Inhibition [18] was 86.49%. It also gave an IC50 [19] of 4.12 µM, a selectivity ratio [3] of 29 and an IC50 [4] of 8.51 µM. For the same compound, the Inhibition [20] was 100%.

For CCCCCCCCCC(O)(P(=O)(O)O)P(=O)(O)O, the CC50 [1] was greater than 775 µM, the IC50 [7] was 20.4 µM and the IC50 [2] was 20.5 µM. For the same compound, the selectivity ratio [3] was greater than 38.

With O=P(O)(O)C(O)(Cc1ccccc1)P(=O)(O)O the CC50 [1] was greater than 931 µM, the selectivity ratio [3] was greater than 44 and the IC50 [4] was 21.4 µM.

For CCN(CC)C(P(=O)(O)O)P(=O)(O)O [(DIETHYLAMINO)METHYLENEDIPHOSPHONIC ACID], the CC50 [1] was 809 µM, the IC50 [2] was 34.4 µM and the selectivity ratio [3] was 24. For the same compound, the IC50 [4] was 34.7 µM.

Cc1cccnc1NC(P(=O)(O)O)P(=O)(O)O gave a CC50 [1] of 187 µM, an IC50 [2] of 0.7 µM and a selectivity ratio [3] of 267. It also gave an IC50 [4] of 0.708 µM.

With CC(C)=CCC/C(C)=C/CC/C(C)=C/COP(=O)(O)OP(=O)(O)O.O=P(O)(O)C(O)(Cc1cccnc1)P(=O)(O)O the Inhibition [21] was 25.4%, the Inhibition [22] was 64.24% and the Inhibition [23] was 0%. The IC50 [24] was 66.8 µM.
